Experiment: Toxicity liver stage against HepG2, at 10uM
Type: cell-based
Set-up: test concentration 10 uM, cell line HepG2-A16-CD81EGFP
Details: human, HepG2-A16-CD81EGFP cells; read-out: INHIBITION
Procedure, shortened: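 Uninfected HepG2-A16-CD81EGFP cells, 3 × 10^3 per well, 1536-well, plated on prespotted compound at 10 μM final, parasite-free screening media added to match infected plates; puromycin 10 μM positive, DMSO 0.5% negative; run in parallel with 48 h PbLuc assay at 37 °C, 5% CO2; viability by CellTiter-Glo luminescence, normalized to controls.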

Compound	cytotoxicity at 10 µM
O=c1c2c[nH]c(N3CCCC3)nc-2cn1C1CCS(=O)(=O)C1 (stereo unspecified)	1.09%
COc1ccccc1OCC(=O)N1CCC[C@]2(C[C@@H](OC)CO2)C1	1.04%
COc1ccc(C2SCC(=O)Nc3ccsc32)cc1 (stereo unspecified)	10.5%
COc1cc(C2Nc3cc(Cl)ccc3C3=NCCN32)cc(OC)c1OC (stereo unspecified)	-24.8%
Cc1cc2nccc(C3CCCN(C(=O)c4cnccn4)C3)n2n1 (stereo unspecified)	10.5%
CN(Cc1nnc2n1CCC2)C(=O)Cc1ccc2c(c1)OCCO2	-7.86%
CCn1ncc2c1CCCC2NCc1cccc2c1OCCCO2 (stereo unspecified)	-13.4%
CC(C)OCCCN(Cc1ccncc1)Cc1cc(F)cc(F)c1	-25.6%
Cc1ccccc1CSc1nc(N)cc(N2CCCC(C(N)=O)C2)n1 (stereo unspecified)	-2.32%
NC(=O)NC(=O)CN1CCN(c2nccs2)CC1	-17.9%
O=C(c1cccnc1N1CCCC1)N1CCOC(c2ccccc2)C1 (stereo unspecified)	3.13%
CCn1ccc(NS(=O)(=O)c2cccc(COC)c2)n1	-5.41%
Cc1nc(C)n(CC2CCCCN2CCS(C)(=O)=O)n1 (stereo unspecified)	-10.9%
Nc1nc(N)c2c(n1)OC1(COCCN(Cc3nccs3)C1)C2 (stereo unspecified)	-0.56%
Cc1ccc(CNC[C@H]2Cn3cc(-c4ccccc4)nc3CO2)cc1	-9.43%
Cc1ccc(S(=O)(=O)NC[C@H]2OC[C@@H](NCc3ccncc3)[C@@H]2O)cc1	2.6%
CCc1nnc(S(=O)(=O)Cc2cc(Cl)c3c(c2)OCO3)n1C	-46.3%
CC1CCCCN1CCNC(=O)c1ccn(-c2ccccc2)n1 (stereo unspecified)	-15.2%
Cc1ccsc1C(=O)N1CCc2ncc(Cn3cccn3)n2CC1	-108%
O=C(c1ccc2[nH]ccc2c1)N1CCn2cc(CN3CCCC3)nc2C1	-78.2%
CN(CC(=O)N1CC(C)(C)[C@@](C)(O)C1)Cc1ccncc1	-49.4%

Compound	cytotoxicity at 10 µM
CC1Oc2c(cccc2C(=O)N2CCN(CC(C)(C)O)CC2)NC1=O (stereo unspecified)	-8.9%
CN1CC[C@H](c2ccccc2)[C@@H]2[C@H]1CCCCN2C(=O)c1cnccn1	-2.5%
CS(=O)(=O)NCc1cc(-c2cc(F)cc(F)c2)nc(N2CC[C@H](O)C2)n1	-9.58%
CNC(=O)CCN(C)c1nc(-c2ccncc2)nc2c1CCNC2	-1.54%
CC(C)n1nc2c(cc1=O)CN(c1ncnc3sccc13)CC2	49.7%
O=C(NC1CC1)[C@@H]1CCO[C@@H]2CCN(CC3CCC3)C[C@H]21	-111%
Cc1nc(C2CCCN2C(=O)CCOCc2ccccc2)no1 (stereo unspecified)	-2.4%
O=C(c1ccc2c(c1)COC2)N1CCC(Nc2cccnn2)CC1	-13.1%
Cc1csc2c(=O)n(CCSc3cnn[nH]3)cnc12	-3.61%
CN(CC1COc2ccccc2O1)C(=O)c1ccc(-c2cn[nH]c2)nc1 (stereo unspecified)	5.37%
O=C(NCc1ccccc1Cl)c1[nH]nc2c1CS(=O)(=O)CC2	-0.908%
Cc1nn(Cc2ccc(C(=O)NCCCN3CCOCC3)o2)c(C)c1Cl	-5.47%
Cc1ccc(C(=O)NS(C)(=O)=O)cc1I	6.22%
Cc1nc(C2CCCN2CC(=O)NCCOc2cccc(F)c2)no1 (stereo unspecified)	-16.3%
CN1CCN(C(=O)c2cn3ccsc3n2)[C@H]2CS(=O)(=O)C[C@H]21	-1.27%
CCN1CCc2[nH]cnc2C12CCN(C(=O)CCCn1cncn1)CC2	-19.2%
CC(O)CCN(C)S(=O)(=O)Cc1ccc(Cl)c(Cl)c1 (stereo unspecified)	3.92%
CC(c1nnc(-c2ccccc2)o1)N1CCc2cncnc2C1 (stereo unspecified)	8.59%
Cc1ccc(CN2C[C@@H]3C[C@H](C(=O)NCc4cccnc4)[C@H](C2)O3)cc1	2.5%
COCC(=O)N1CCCC1c1nccnc1Nc1ncccn1 (stereo unspecified)	-2.69%
Cn1c(=O)n(C)c2nc(Cl)c(CC(=O)c3ccccc3)n2c1=O	-13.9%

Compound	cytotoxicity at 10 µM
CN(C)S(=O)(=O)c1cccc(NC(=O)Cc2ccon2)c1	9.48%
c1ccc(Sc2ccc3c(c2)OCO3)c(CNC2=NCCN2)c1	17.6%
O=C(c1cnc(-c2ccco2)s1)N1CCOc2ncccc21	7.48%
CC(C)(C)C(=O)N1C[C@@H](F)[C@@H](OCc2nc3ncccc3[nH]2)C1	2.97%
CCCS(=O)(=O)N1CCC2(CCCC(=O)N2C)CC1	3.29%
Cn1c(=O)c2cc(C(=O)NCCc3ccccc3)ccc2n(C)c1=O	-13.8%
Cc1nccn1CCCC(=O)N1CCC(Nc2cccnn2)CC1	-17.3%
COc1cc(-c2cc(OC)c(OC)c(OC)c2)ncn1	-2.31%
O=C(Nc1ccc(Cn2cccn2)cc1)N1CCC2(CC1)OCCO2	6.09%
Cc1nn(C)c2sc(C(=O)N3CCCC(n4ccnc4C)C3)cc12 (stereo unspecified)	-10%
COc1cccc([C@@H]2CCN(Cc3[nH]nc(C)c3Cl)C[C@H]2O)c1	-3.26%
O=C1CC[C@H]2[C@H](CCN2C(=O)C2CCOC2)N1Cc1ccncc1 (stereo partly specified)	6.67%
Fc1cccc(-c2noc3c2CN(Cc2cncn2C2CC2)CC3)c1	-1.24%
N#Cc1cccc(CN2C(=O)c3ccccc3CS2(=O)=O)c1	-2.14%
C/C=C(\C)CN1C[C@@H](NC(=O)c2ccc(O)c(Cl)c2)C[C@H]1C(=O)NCC	9.23%
COCc1nc(C(=O)N2CCCC2c2cc(C)on2)cs1 (stereo unspecified)	-5.83%
CC(C)NC(=O)N1CCCCCC1C1CCN(c2ncccn2)CC1 (stereo unspecified)	-23.2%
CC(C)(C)C(O)CN1CCN(CCOCC(F)(F)F)CC1 (stereo unspecified)	-2.02%
COc1ccccc1CCNC(=O)N1CCCC(c2nncn2C)C1 (stereo unspecified)	-25.4%
O=C(NCCc1cccs1)NC1CCN(c2ncccn2)CC1	-141%
COCCNc1nnc(-c2cnc(C)cn2)s1	4.22%

Compound	cytotoxicity at 10 µM
O=C(CNC(=O)N1CCN(c2cccc(Cl)c2)CC1)Nc1ccccn1	-0.74%
CCCOc1cc(C)ccc1NC(=O)NCCNC(C)=O	-6.58%
CN(C)C(=O)Cn1cc(C#N)c(=O)c2cc(Br)ccc21	15.7%
CCNC(=O)c1nnc2ccc(N3CCOCC3)cc2n1	3.56%
O=C(NC1CCNCC1)C1(N2CCCCC2)Cc2ccccc2C1	-5.47%
Cc1cc2c(=O)n3c(nc2s1)CCN(Cc1cnc(C)n1C)CC3	-7.73%
Cc1ccc(OCCN2CCC(c3nc(C)n4c(C)csc34)CC2)cc1	1.94%
COc1ccc(C(=O)N2CCN(C(=O)CCCc3cn[nH]c3)CC2)cc1	-5.63%
Cc1cccc(C(=O)N2CCCCC2c2nc(C)cs2)n1 (stereo unspecified)	-7.26%
CCc1ccc(C2CCCCCN2C(=O)CNC(=O)C2CC2)o1 (stereo unspecified)	-7.25%
COCCNc1nc(C2CCCC2)nc2c1CCNCC2	-6.4%
CC1c2ncc(CNC(=O)C3CC3)n2CCN1Cc1ccncc1 (stereo unspecified)	-5.72%
O=C(O)C(c1ccc2c(c1)OCCO2)N1CCC(N2CCOCC2)CC1 (stereo unspecified)	-0.809%
Cc1cccc2nc(CNCc3cccc4c3OCCCO4)cn12	20.8%
Cc1cc(C(=O)N2CCCC(c3ccc(C(=O)O)cc3)C2)c(C)o1 (stereo unspecified)	11.8%
O=C(Cc1ccsc1)N1CCC(c2noc(-c3cccnc3)n2)CC1	-18.2%
Cn1cnc2c1C(C(=O)N1CCCC1)N(CC1CC1)CC2 (stereo unspecified)	6.37%
CN(C)C(=O)N1CCN(Cc2noc(Cc3ccccc3)n2)CC1	-8.8%

Reference: ChEMBL document CHEMBL4513216, “Probing the Open Global Health Chemical Diversity Library for Multistage-Active Starting Points for Next-Generation Antimalarials” (ACS Infect Dis, 2020)
